In general, IC50 refers to the concentration that inhibits the measured activity by half. In general, logP refers to a log measure of how a compound divides between an organic and an aqueous phase.

Data on one molecule can be found in ChEMBL document CHEMBL3871269, “Conjugates of podophyllotoxin and norcantharidin as dual inhibitors of topoisomeraseⅡ and protein phosphatase 2A” (Eur J Med Chem, 2016).

Calls of active or inactive are those of the source. No cut-off for these calls is given here.

For data set [1], the system named is HepG2. As to the kind of experiment: Inhibition of PP2A in human HepG2 cells assessed as reduction in phosphopeptide substrate level using RRAT(pT)VA as substrate preincubated for 24 hrs followed by substrate addition measured after 30 mins by molybdate dye based assay. Type of data set: cell-based. In outline: (§1)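 HepG2 cells treated 24 h in six-well plates, lysed, endogenous phosphate removed. Lysate incubated 30 min at 37 °C with phosphopeptide RRAT(pT)VA (5 μL of 1 mM). Stopped with molybdate dye mix; A600 after 15 min. Activity from phosphate standard curve, expressed relative to untreated control; mean ± SD.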

Another data set is filed under the species Bos taurus. As to the kind of experiment: Binding affinity to calf thymus DNA at 1 uM at pH 7.2 measured after 5 mins by fluorescence spectroscopic method. The procedure, abridged: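 CT DNA titrated (0–5 μM) into 1 μM compound in pH 7.2 PBS, equilibrated 5 min at 25 °C. Excitation at 318 nm, emission recorded over 280–400 nm. CT DNA samples in PBS at matching concentrations served as blanks.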

Data set [2] in a line: Cytotoxicity against human WI38 cells measured after 48 hrs by MTT assay. Format: toxicity, cell-based, WI-38. In outline: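 MTT growth inhibition in WI-38 lung fibroblasts. Cells seeded at 5×10³/well in RPMI1640 with 10% heat-inactivated FBS, attached 4–6 h, then exposed 48 h at 37 °C, 5% CO₂ to five concentrations (0.01–100 μM, saline-dissolved). MTT 4 h, DMSO solubilisation, A490. IC50 from log plot of percent control vs concentration; triplicate, mean ± SD.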

Data set [3] deals with HepG2. Briefly: Induction of cell cycle arrest in human HepG2 cells assessed as increase in cyclin B1 expression at 0.5 to 1 uM measured after 24 hrs by western blot method. Type of data set: functional, cell-based. The procedure, abridged: (§2)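 HepG2 cells grown 24 h in flasks, then treated with 0, 0.5 or 1 μM for 24 h. Lysis in Tris/NP-40/SDS buffer with protease inhibitors; Bradford protein assay. 30 μg protein on 10% or 12% SDS-PAGE, PVDF transfer, milk block 2 h. Cyclin B1 or cdc2 antibodies (1:500–1:1000) overnight at 4 °C, then secondary. β-actin loading control.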
Background: A western blot detects proteins with antibodies after separation by electrophoresis.

Data set [4] in a line: Cytotoxicity against human A549 cells measured after 48 hrs by MTT assay. Type of data set: functional, cell-based. To be noted: A549, 48 h. The procedure, abridged: (§3)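 MTT growth assay; cells seeded at 5×10³/well in RPMI1640 with 10% heat-inactivated FBS, attached 4–6 h, then exposed to five concentrations (0.01–100 μM, compounds dissolved in saline) for 48 h at 37 °C, 5% CO₂. MTT added for 4 h, formazan dissolved in DMSO, absorbance read at 490 nm. IC50 taken from log plot of percent of control versus concentration; means ± SD of triplicate experiments.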
In general terms: Tetrazolium assays rely on reduction of a dye to a coloured formazan, in cell work by metabolically active cells.

Data set [5] deals with HepG2. As to the kind of experiment: Induction of cell cycle arrest in human HepG2 cells assessed as increase in cyclin B1 expression measured after 24 hrs by western blot method. Format: functional, cell-based. The procedure, abridged: as §2
The nature of data set [6]: Cytotoxicity against human HepG2 cells measured after 48 hrs by MTT assay. Type of data set: functional, cell-based. To be noted: HepG2, 48 h. The procedure, abridged: as §3
Data set [7] relates to HepG2. As to the kind of experiment: Induction of cell cycle arrest in human HepG2 cells assessed as accumulation at G2/M phase measured after 24 hrs by propidium iodide staining based flow cytometry. Type of data set: functional. The procedure, abridged:
(§4)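 HepG2 cells exposed 24 h to 0, 0.5 or 1 μM. (1–5)×10⁵ cells harvested, PBS-washed, fixed in 70% ice-cold ethanol at least overnight. Stained 15 min in dark with 1% Triton X-100, 0.01% RNase, 0.05% PI. Cell-cycle distribution by flow cytometry.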
Background: Flow cytometry measures light scatter and fluorescence of single cells or particles in a stream.

The subject of data set [8] is HepG2. As to the kind of experiment: Induction of cell cycle arrest in human HepG2 cells assessed as increase in cyclin cdc-2 expression measured after 24 hrs by western blot method. Type of data set: functional, cell-based. The procedure, abridged:
as §2

Data set [9] in a line: Cytotoxicity against human HeLa cells measured after 48 hrs by MTT assay. Type of data set: functional, cell-based. The procedure, abridged: as §3
Data set [10] concerns HepG2. Briefly: Induction of cell cycle arrest in human HepG2 cells assessed as accumulation at G2/M phase at 1 uM measured after 24 hrs by propidium iodide staining based flow cytometry (reference value: 9.4%). Type of data set: functional.
Data set [11] in a line: Inhibition of human RBC PP2A assessed as reduction in free phosphate ion release using Lys-Arg-pThr-Ile-Arg as substrate preincubated for 10 mins followed by substrate addition measured after 60 mins by malachite green method. The procedure, abridged: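 Purified PP2A (0.6 mU/well) preincubated with inhibitor 10 min at 37 °C. Reaction started with 200 μM Lys-Arg-pThr-Ile-Arg in 50 mM Tris-HCl pH 7.0, 100 μM CaCl₂; 60 min at room temperature. Released phosphate read by malachite green at 650 nm after 10 min; enzyme-plus-buffer blanks. IC50 from dose–response; mean of three independent experiments in duplicate.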

Data set [12] concerns HepG2. As to the kind of experiment: Induction of cell cycle arrest in human HepG2 cells assessed as decrease in G1 phase at 0.5 to 1 uM measured after 24 hrs by propidium iodide staining based flow cytometry. Type of data set: functional. The procedure, abridged: as §4
For data set [13], the system named is HepG2. As to the kind of experiment: Inhibition of PP2A in human HepG2 cells assessed as residual activity by measuring phosphopeptide substrate level at 2 uM using RRAT(pT)VA as substrate preincubated for 24 hrs followed by substrate addition measured after 30 mins by molybdate dye based assay relative to control. Type of data set: cell-based. The procedure, abridged:
as §1

Data set [14] concerns HepG2. As to the kind of experiment: Induction of cell cycle arrest in human HepG2 cells assessed as accumulation at G2/M phase at 0.5 uM measured after 24 hrs by propidium iodide staining based flow cytometry (reference value: 9.4%). Type of data set: functional.
In data set [15] the test system is HepG2. Briefly: Inhibition of PP2A in human HepG2 cells assessed as residual activity by measuring phosphopeptide substrate level at 5 uM using RRAT(pT)VA as substrate preincubated for 24 hrs followed by substrate addition measured after 30 mins by molybdate dye based assay relative to control. Type of data set: cell-based. In outline:
as §1

Data set [16] relates to HepG2. Briefly: Induction of cell cycle arrest in human HepG2 cells assessed as decrease in G1 phase by propidium iodide staining based flow cytometry. As to conditions: TDE = time-dependent effect. Type of data set: functional. In outline: as §4
The nature of data set [17]: Octanol-water partition coefficient, log P of the compound. Format: physicochemical. To be noted: read-out: logP. In outline:
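Partition coefficient P = compound concentration in 1-octanol / compound concentration in water.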

A short description of data set [18]: Cytotoxicity against human HCT8 cells measured after 48 hrs by MTT assay. Format: functional, cell-based. As to conditions: HCT-8, 48 h. The procedure, abridged:
as §3

Data set [19] concerns HepG2. Briefly: Inhibition of PP2A in human HepG2 cells assessed as residual activity by measuring phosphopeptide substrate level at 1 uM using RRAT(pT)VA as substrate preincubated for 24 hrs followed by substrate addition measured after 30 mins by molybdate dye based assay relative to control. Format: cell-based. In outline:
as §1

For the next data set, the species on record is Homo sapiens. Briefly: Inhibition of human topoisomerase-2 catalytic activity assessed as reduction in pBR322 supercoiled DNA relaxation up to 100 uM measured after 60 mins by ethidium bromide staining agarose gel electrophoresis. In outline:
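Relaxation assay with supercoiled pBR322 (250 ng/μL) and topoisomerase II (4 units) in kit buffer, 20 μL, 60 min at 37 °C. Compound at 50 or 100 μM. Stopped with 10% SDS, proteinase K, chloroform/isoamyl alcohol extraction. Run on 1% agarose in TAE pH 8.0, ethidium bromide stained.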

As for `COc1cc([C@@H]2c3cc4c(cc3[C@@H](NC(=O)CCCN3C(=O)C5C6CCC(O6)C5C3=O)[C@H]3COC(=O)[C@H]23)OCO4)cc(OC)c1O` (stereo partly specified), the inhibition result with HepG2 [1] was “Dose-dependent effect”. The result in the data set filed under Bos taurus, in the data set on HepG2 [3] and in the data set with HepG2 [12] was Active. The IC50 at 48 h in data set [2] was > 100 µM. In addition, the IC50 in data set [4] is 4.57 µM; in data set [6] it was < 0.01 µM; in [9], 4.33 µM; in [11] it was 0.49 µM; in data set [18] it was 3.48 µM. The Activity entry with HepG2 [5] was “Dose-dependent effect”; with HepG2 [7] it was “Dose-dependent effect”; in the data set with HepG2 [8] it was “Dose-dependent effect”; with HepG2 [10], 58.6%; in the data set on HepG2 [13], 32%; with HepG2 [14], 27.6%. Further, the Activity is 27% with HepG2 [15], “Tde” in the data set on HepG2 [16] and 73% in the data set with HepG2 [19]. The logP in [17] came out at 0.68. The inhibition entry in the data set listed under Homo sapiens was “Active”.
